According to ChEMBL document CHEMBL3576863, “Structural requirements for bisphosphonate binding on hydroxyapatite: NMR study of bisphosphonate partial esters” (ACS Med Chem Lett, 2015):
Calls of active or inactive are those of the source. No cut-off for these calls is given here.

Tested on: Hydroxyapatite
Test: Binding affinity to hydroxyapatite at 3.2 to 3.7 mM after 1 hr by NMR analysis relative to control
Conditions: not given
Method in brief: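 Synthetic hydroxyapatite used as a bone model. Each bisphosphonate solution was mixed with HAP for 1 h. Percent HAP-bound was calculated from the solution concentration difference before and after incubation. Statistical comparison by t test.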
In the case of `O=P(O)(O)C(Cl)(Cl)P(=O)(O)O` [CLODRONIC ACID], the Activity is reported as 41.9%.
Molecule `NCCCC(O)(P(=O)(O)O)P(=O)(O)O` has an Activity of 70%.
With `CC(O)(P(=O)(O)O)P(=O)(O)O` [ETIDRONIC ACID] the Activity was 70%.
For `O=P(O)(O)CP(=O)(O)O`, the Activity was 70%.

Tested on: Hydroxyapatite
Test: Binding affinity to hydroxyapatite at 3.6 to 10.7 mM after 1 hr by NMR analysis relative to control
Conditions: not given
Method in brief: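 Hydroxyapatite (HAP) used as a synthetic bone surrogate. BP solution mixed with HAP for 1 h. Bound fraction expressed as percent of BP bound to HAP, calculated from the concentration difference of the BP solution before and after HAP incubation. Statistics by t test.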
In the case of `COP(=O)(O)CP(=O)(O)O`, the Activity is reported as 18.6%.
In the case of `COP(=O)(O)C(Cl)(Cl)P(=O)(O)O`, the Activity is reported as “inactive”.
`CC(=O)NCCCC(OC(C)=O)(P(=O)(O)O)P(=O)(O)O` showed an Activity of 47.7%.
In the case of `COP(=O)(O)CP(=O)(OC)OC`, the Activity is reported as “inactive”.
With `COP(=O)(OC)C(O)(CCCN)P(=O)(O)O` (stereo unspecified) the Activity was 21.7%.
`CC(C)OP(=O)(OC(C)C)C(C)(O)P(=O)(O)O` (stereo unspecified) showed an Activity of 11.4%.
Molecule `COP(=O)(OC)C(C)(O)P(=O)(O)O` (stereo unspecified) has an Activity of 12.6%.
With `COP(=O)(O)C(C)(O)P(=O)(O)OC` (stereo unspecified) the Activity was 3.8%.
`COP(=O)(O)C(O)(CCCN)P(=O)(O)O` (stereo unspecified) showed an Activity of 31%.
With `COP(=O)(O)CP(=O)(O)OC` the Activity was “inactive”.
In the case of `COP(=O)(O)C(C)(O)P(=O)(OC)OC` (stereo unspecified), the Activity is reported as “inactive”.
`CC(O)(P(=O)(O)O)P(=O)(O)Oc1ccccc1` (stereo unspecified) gave an Activity of 48%.
For `CC(C)OP(=O)(O)C(Cl)(Cl)P(=O)(O)O`, the Activity was “inactive”.
Molecule `COP(=O)(O)C(C)(O)P(=O)(O)O` (stereo unspecified) has an Activity of 55.6%.

Tested on: not listed separately
Test: Half life in human plasma at 0.015 mg/kg, iv
Assay type: ADME, organism-based
Conditions: not given
Molecule `CC(O)(P(=O)(O)O)P(=O)(O)O` [ETIDRONIC ACID] has a half-life of 1 h.

Tested on: not listed separately
Test: Half life in human plasma at 2.5 to 4 mg/kg, iv
Assay type: ADME, organism-based
Conditions: not given
In the case of `O=P(O)(O)C(Cl)(Cl)P(=O)(O)O` [CLODRONIC ACID], the half-life is reported as 1 h.

Tested on: Homo sapiens
Test: Half life in human plasma at 1 mg/kg, iv
Assay type: ADME, organism-based
Conditions: in vivo
`NCCC(O)(P(=O)(O)O)P(=O)(O)O` [PAMIDRONIC ACID] showed a t1/2 of 1 h.
